{"source": "PubChem BioAssay AID623987", "about": "(Broad Institute, 2012)", "key": {"[1]": {"assay": "HeLa cell cytotoxicity, dose response, cytotoxicity control for pyoverdine/PvdQ inhibitor project, CellTiter-Glo luminescence, dry powder, set 3 (AID 623987)", "conditions": "HeLa viability, CellTiter-Glo ATP luminescence; at 120 µM (top of the series)", "method_in_brief": "(§1)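 Test system: HeLa cells; Amount: 2,500 cells/well; Buffer or medium: phenol red-free DMEM, 10% FBS; Compound dosing: 3-fold series, 10 mM stock top; Incubation: 24 h pre-growth at 37 °C, 48 h exposure; Signal: CellTiter-Glo luminescence measuring cellular ATP.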"}, "[2]": {"system": "HeLa viability, CellTiter-Glo ATP luminescence", "assay": "HeLa cell cytotoxicity, dose response, cytotoxicity control for pyoverdine/PvdQ inhibitor project, CellTiter-Glo luminescence, dry powder, set 3 (AID 623987)", "method_in_brief": "as §1"}}, "note": "Activity calls are given as the source filed them.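 The calls were made as follows: active = compounds lowering cell ATP light, with fitted IC50 at most twice the top tested dose; inconclusive = flat curve losing 30 to 70% signal, or poor fit; inactive = the rest.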"}
{"smiles": "COCCNC(C#N)c1ccc(Cl)cc1", "note": "(stereo not given)", "values": [{"measurement": "activity change, negative = toxicity", "setting": "[1]", "value": "-1.45% (inactive)"}]}
{"smiles": "CCCCC(C#N)c1ccc(F)cc1", "note": "(stereo not given)", "values": [{"measurement": "activity change, negative = toxicity", "setting": "[1]", "value": "-1.79% (inactive)"}]}
{"smiles": "N#CC(c1ccc(Cl)cc1)c1ncccc1Cl", "note": "(stereo not given)", "values": [{"measurement": "IC50", "setting": "[2]", "value": "> 240 µM (inactive)"}]}
{"smiles": "COCCOCCC(C#N)c1ccc(Cl)cc1", "note": "(stereo not given)", "values": [{"measurement": "IC50", "setting": "[2]", "value": "> 240 µM (inactive)"}]}
{"smiles": "CCCCC(c1ccc(Cl)cc1)c1nn[nH]n1", "note": "(stereo not given)", "values": [{"measurement": "activity change, negative = toxicity", "setting": "[1]", "value": "9.15% (inactive)"}]}
{"smiles": "CCCCC(C#N)c1ccccn1", "note": "(stereo not given)", "values": [{"measurement": "IC50", "setting": "[2]", "value": "> 240 µM (inactive)"}]}
{"smiles": "CN(C)CCCC(C#N)c1ccc(F)cc1", "note": "(stereo not given)", "values": [{"measurement": "IC50", "setting": "[2]", "value": "> 240 µM (inactive)"}]}
{"smiles": "CN(C)CCCC(C#N)c1ccc(Cl)cc1", "note": "(stereo not given)", "values": [{"measurement": "activity change, negative = toxicity", "setting": "[1]", "value": "6.74% (inactive)"}]}
{"smiles": "N#CC(c1ccc(F)cc1)c1cccc(Cl)n1", "note": "(stereo not given)", "values": [{"measurement": "IC50", "setting": "[2]", "value": "> 240 µM (inactive)"}]}
{"smiles": "N#CC(c1ccc(C(F)(F)F)c(Cl)n1)c1ccccc1OC(F)(F)F", "note": "(stereo not given)", "values": [{"measurement": "IC50", "setting": "[2]", "value": "> 240 µM (inactive)"}]}
{"smiles": "N#CC(c1ccc(Cl)cc1)N1CCCC1", "note": "(stereo not given)", "values": [{"measurement": "activity change, negative = toxicity", "setting": "[1]", "value": "24% (inactive)"}]}
{"smiles": "N#Cc1cccc(C(C#N)c2ccc(F)cc2)n1", "note": "(stereo not given)", "values": [{"measurement": "activity change, negative = toxicity", "setting": "[1]", "value": "-2.4% (inactive)"}]}
{"smiles": "COCCC(C#N)c1ccc(F)cc1", "note": "(stereo not given)", "values": [{"measurement": "activity change, negative = toxicity", "setting": "[1]", "value": "4.64% (inactive)"}]}
{"smiles": "COCCC(C#N)c1ccc(Cl)cc1", "note": "(stereo not given)", "values": [{"measurement": "IC50", "setting": "[2]", "value": 94.2, "unit": "µM"}]}
{"smiles": "CCCCC(C#N)c1ccc(F)cn1", "note": "(stereo not given)", "values": [{"measurement": "activity change, negative = toxicity", "setting": "[1]", "value": "1.98% (inactive)"}]}
{"smiles": "N#CC(c1ccc(Cl)cc1)c1cccc(Cl)n1", "note": "(stereo not given)", "values": [{"measurement": "activity change, negative = toxicity", "setting": "[1]", "value": "3.78% (inactive)"}]}
{"smiles": "CCCCC(C#N)c1ccc(Cl)cn1", "note": "(stereo not given)", "values": [{"measurement": "activity change, negative = toxicity", "setting": "[1]", "value": "13.2% (inactive)"}]}
{"smiles": "N#CC(c1ccc(F)cc1)c1cccc(C(F)(F)F)n1", "note": "(stereo not given)", "values": [{"measurement": "activity change, negative = toxicity", "setting": "[1]", "value": "5.55% (inactive)"}]}
{"smiles": "N#CC(c1cccc(C(F)(F)F)n1)c1ccc(Cl)cc1F", "note": "(stereo not given)", "values": [{"measurement": "IC50", "setting": "[2]", "value": "> 240 µM (inactive)"}]}
{"smiles": "COCCOCCC(C#N)c1ccc(F)cc1", "note": "(stereo not given)", "values": [{"measurement": "activity change, negative = toxicity", "setting": "[1]", "value": "5.01% (inactive)"}]}
{"smiles": "N#CC1c2ccc(Cl)cc2CCc2cccnc21", "note": "(stereo not given)", "values": [{"measurement": "IC50", "setting": "[2]", "value": "> 240 µM (inactive)"}]}
{"smiles": "CCCCC(C#N)c1ccc(Cl)cc1", "note": "(stereo not given)", "values": [{"measurement": "activity change, negative = toxicity", "setting": "[1]", "value": "7.6% (inactive)"}]}
{"smiles": "Clc1ccc(C(c2cccc(Cl)n2)c2nn[nH]n2)cc1", "note": "(stereo not given)", "values": [{"measurement": "activity change, negative = toxicity", "setting": "[1]", "value": "1.4% (inactive)"}]}
{"smiles": "N#CC(c1ccc(Cl)cc1)c1ccccn1", "note": "(stereo not given)", "values": [{"measurement": "activity change, negative = toxicity", "setting": "[1]", "value": "0.002% (inactive)"}]}
{"smiles": "N#CC(c1ccc(Cl)cc1)c1cccc(C(F)(F)F)n1", "note": "(stereo not given)", "values": [{"measurement": "activity change, negative = toxicity", "setting": "[1]", "value": "4.48% (inactive)"}]}
